Compound activity as filed in PubChem BioAssay.
A selection: hits, their analogues and other compounds. The true share with any hit is near 4.7%.
SKN-1 inh – blocks SKN-1 activity in C. elegans | inhibition, % at 21.8 µM | C. elegans VP596 Pgst-4::GFP/RFP ratio, acrylamide-induced, 24 h | 360,000 compounds, 0.49% hits | AID 624304;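 active = interference check ratio from 0.5 to 1.5 plus GFP to RFP signal ratio inhibition reaching or exceeding a fixed threshold, cut at about 30% in these data, passing the limit was not always enough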
ADAM10 inh – inhibitors of human ADAM10 | O14672 | recombinant ADAM10, EDANS/DABCYL FRET peptide cleavage, 3 h | inhibition, % at 7 µM | 370,000 compounds, 0.62% hits;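 active = inhibition above a per-campaign cutoff equal to the mean of compounds falling between control-based bounds plus 3 SD, cut at about 20% in these data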;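 also: 0% = DMSO wells while the 100% control is not disclosed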
ADAM17 inh – inhibitors of human ADAM17; inhibition, % at 6.95 µM; recombinant ADAM17, EDANS/DABCYL FRET peptide cleavage; 370,000 compounds, 0.83% hits; AID 720648;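 active = inhibition above the mean of compounds lying between control limits plus 3 SD, set per campaign, cut at about 8.5% in these data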;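 also: 0% = DMSO-only wells as the low control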
Target sequence (P78536 215-824 limits assumed): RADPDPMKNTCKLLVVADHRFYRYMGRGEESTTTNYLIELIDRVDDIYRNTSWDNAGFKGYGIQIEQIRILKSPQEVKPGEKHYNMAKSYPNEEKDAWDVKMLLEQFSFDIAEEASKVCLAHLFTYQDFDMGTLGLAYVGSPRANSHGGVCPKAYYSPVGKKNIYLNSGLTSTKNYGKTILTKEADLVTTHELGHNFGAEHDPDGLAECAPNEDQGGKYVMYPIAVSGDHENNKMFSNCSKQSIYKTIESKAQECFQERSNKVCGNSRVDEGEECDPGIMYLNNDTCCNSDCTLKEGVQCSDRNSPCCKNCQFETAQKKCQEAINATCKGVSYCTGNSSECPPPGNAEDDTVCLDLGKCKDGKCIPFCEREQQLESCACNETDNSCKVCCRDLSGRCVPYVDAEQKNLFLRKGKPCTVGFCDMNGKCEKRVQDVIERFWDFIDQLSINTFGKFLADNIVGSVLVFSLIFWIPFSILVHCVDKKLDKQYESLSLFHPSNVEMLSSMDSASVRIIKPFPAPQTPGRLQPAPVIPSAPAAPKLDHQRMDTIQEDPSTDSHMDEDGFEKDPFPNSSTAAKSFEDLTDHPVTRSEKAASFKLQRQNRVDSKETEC
MT1-MMP act inh – inhibitors of human MT1-MMP activation | P50281 | HT1080 RFP-PRO-GFP cells, GFP/RFP ratio fluorescence, overnight; percent of plate control window, DMSO zero | GFP/RFP ratio change, % at 20 µM | 360,000 compounds, 0.061% hits | AID 651647;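 active = GFP/RFP ratio change of at least 30% with cell ATP level not reduced by more than half and red fluorescence within 50% of control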
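Assay system: RFP-PRO-GFP reporter HT1080 cells; read-out basis: GFP/RFP fluorescence ratio; benchmarks: DMSO wells and RFP-L50D-GFP cells; doses: 20 µM single dose, 1% DMSO; schedule: overnight cell settling, then overnight compound exposure, 37 °C, 5% CO2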
NR3A LBD binder – NR3A (human) ligand-binding domain modulation; NR3A LBD differential scanning fluorimetry, Tm shift; 0% = protein alone, 100% = glycine-bound protein; Tm shift relative to glycine control, % at 25 µM; 340,000 compounds, 2.5% hits;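 active = melting temperature shift of at least 10% of the positive control shift, at one fixed dose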
MPTP inh – inhibitors of mitochondrial permeability transition pore; isolated mouse mitochondria, Ca2+ swelling absorbance, 30 min; inhibition, % at 10 µM; 360,000 compounds, 1.4% hits; AID 602449;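 active = inhibition of 50% or more, scaled per plate between neutral and stimulator controls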;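 also: 0% = DMSO wells given calcium and 100% = 1 mM EGTA wells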
* marks the source's active call; other numbers are inactive results; i = inactive; . = no result shown.

SMILES	SKN-1 inh	ADAM10 inh	ADAM17 inh	MT1-MMP act inh	NR3A LBD binder	MPTP inh
Cc1ccccc1-c1cc2nc(-c3ccc([N+](=O)[O-])cc3)cc(=O)n2[nH]1	-8	-8	0	11	0	30
CC(/C=N/N1CCN(Cc2ccccc2)CC1)=C\c1ccccc1	62*	3	-1	-1	-2	1
COc1ccc(NC(=O)CSc2nnc(-c3ccccc3)n2N)cc1	-2	-4	-6	1	0	-1
CC(=O)c1ccc(NC(=O)COC(=O)c2c3c(nc4ccccc24)/C(=C\c2cccs2)CCC3)cc1	12	-19	-8	0	4	22
Cc1ccc(NC(=O)CCc2nc3ccccc3s2)c(O)c1	-3	-3	-3	-2	1	-3
CC1=NN(c2ccc(C)cc2C)C(=O)C1C(c1ccccc1O)C1C(=O)N(c2ccc(C)cc2C)N=C1C (centres undefined)	-2	8	5	9	-8	0
COc1cc(/C=C/CNC[C@H]2O[C@@H](n3ccc(N)nc3=O)[C@H](O)[C@@H]2O)ccc1O	4	-11	-6	6	.	0
O=C(COc1ccc(Cl)cc1)Nc1cc(NC(=O)COc2ccc(Cl)cc2)cc(C(=O)O)c1	-2	-1	i	2	12*	1
COc1cccc2c(SCC(=O)N/N=C/c3ccc(O)cc3O)cc(C)nc12	5	-5	-8	-2	26*	-1
CCOc1ccc(N2C(=O)Nc3ccc(Br)cc3C2(O)C(=O)NC(C)C)cc1 (centres undefined)	12	1	1	1	12*	0
CCC(=O)Nc1ccc2nc(SCC(=O)N3CCOCC3)sc2c1	-3	-8	0	-2	0	-1
Cc1noc(C)c1COC(=O)c1ccc(-c2nc3ccccc3s2)s1	1	-9	-7	4	21*	-6
COc1cccc(/C=C2\SC(=S)N(CCC(=O)NCCc3ccc(O)cc3)C2=O)c1	-2	7	3	3	16*	0
Cc1nnc(SC(C)C(=O)Nc2sc3c(c2C#N)CCCC3)[nH]c1=O (centres undefined)	7	-6	0	0	2	0
CCOc1cc(CNC2CCCC2)cc(Cl)c1OCc1ccc(F)cc1	75*	-2	-1	-14	-4	2
COc1ccc(S(=O)(=O)N2CCC(C(=O)NCC3CCCCC3)CC2)cc1	4	-2	-2	0	-1	-2
O=C(Nc1ccccc1)Nc1ccc(Nc2ccccc2)cc1	-7	11	-2	7	29*	16
COCCn1c(CCC(=O)O)nc2c1c(=O)[nH]c(=O)n2CC(C)C	32*	1	2	5	0	0
Cc1ccccc1OCC(=O)OCC(=O)c1cc(C)n(C2CC2)c1C	16	0	-2	6	2	-1
CCCCn1c(CNC(C)=O)nc2ccccc21	-8	-7	0	5	0	-1
Cc1ccc(NC(=O)C(C)OC(=O)c2ccc(NS(=O)(=O)c3ccc(F)c(F)c3)cc2)cc1 (centres undefined)	2	11	2	1	28*	20
NN=C1c2ccccc2C(=O)C1C(=O)C(c1ccccc1)c1ccccc1 (centres undefined)	56	6	5	-17	12*	12
Oc1ccccc1-c1csc(-c2ccccc2)n1	19	-1	-2	-16	-13	2
O=C(Nc1ccc2c(c1)OCO2)c1ccc(Br)s1	16	10	4	4	21*	-1
Cn1c(NC(=O)c2ccccc2C(F)(F)F)cc(=O)n(C)c1=O	18	-11	-1	-3	-1	-1
SMILES	SKN-1 inh	ADAM10 inh	ADAM17 inh	MT1-MMP act inh	NR3A LBD binder	MPTP inh
O=C(COC(=O)c1cc(-c2ccccc2)nc2ccccc12)Nc1ccc2c(c1)OCO2	-5	-8	-5	0	13*	12
CCCCNC(=O)NNC(=O)COc1cc(C)cc(C)c1	7	-5	-4	4	4	8
C[C@H](CO)N1C[C@H](C)[C@@H](CN(C)C(=O)Nc2ccc(C(F)(F)F)cc2)Oc2ccc(NC(=O)Nc3ccc(C(F)(F)F)cc3)cc2C1=O	-16	26*	13*	20	10*	-1
C[C@H](CO)N1C[C@H](C)[C@@H](CN(C)C(=O)Nc2ccc(F)cc2)OCc2cn(nn2)CCCC1=O	.	-18	-3	.	.	.
C[C@H](NC(=O)OCc1ccccc1)C(=O)NNC(=O)[C@H](Cc1ccccc1)NC(=O)OC(C)(C)C	3	3	2	-4	2	-2
O=C(c1ccc(COc2ccc3ccccc3c2)o1)N1N=C(C(F)F)CC1(O)C(F)F (centres undefined)	2	.	.	6	20*	6
O=C1c2ccccc2OC2(C=Cc3ccccc3O2)N1Cc1ccccc1 (centres undefined)	40*	-4	-2	-6	0	-5
O=C(N/N=C/c1cn(-c2ccccc2)nc1-c1cc2ccccc2o1)c1c[nH]c2ccccc12	21	-6	-2	0	20*	0
CCC(=O)c1c[nH]c(C(=O)N2CCOCC2)c1	9	-5	0	0	0	-1
CCOC1C(=O)NC(=O)N1Cc1ccccc1 (centres undefined)	13	7	1	-2	-1	-1
O=C(N/N=C/c1ccncc1)c1cccs1	17	.	.	1	-1	-1
Cc1ccc2nc(NC(=O)c3ccco3)sc2c1	45*	1	-1	10	-6	-1
COc1ccc(N2C(=O)/C(=C/c3ccc([N+](=O)[O-])cc3)C=C2c2ccccc2)cc1	40*	3	-3	-4	0	5
COc1ccc(C(=O)NCCc2c[nH]c3ccccc23)cc1[N+](=O)[O-]	11	-1	-3	4	25*	1
CN(C1CCCCC1)S(=O)(=O)c1ccc(NC(=O)c2ccc(Br)o2)cc1	-11	20*	6	-5	-22	-1
Cc1ccc(-c2nnc(-c3cccnc3)o2)cc1	1	-12	-2	-1	0	0
Cc1ccc(NC(=O)c2ccc(CNS(=O)(=O)c3cccc(C(F)(F)F)c3)cc2)cc1	2	8	-2	11	11*	0
CC(=O)Nc1ccc(NS(=O)(=O)c2ccc(-c3cnc(C4CC4)o3)cc2)cc1	24	0	-3	-8	-3	-2
COc1cccc(S(=O)(=O)NCc2ccc(C(=O)Nc3cccc(Cl)c3)cc2)c1	26	15	6	-3	15*	2
Cn1nc(C(C)(C)C)cc1N1C(=O)CCC1(C)C(=O)Nc1ccc2ccccc2c1 (centres undefined)	4	-12	-3	12	.	-2
COc1ccc(NS(=O)(=O)c2ccc(O)c(NC(=O)c3cc4c(C)nn(-c5ccc(F)cc5)c4s3)c2)cc1	9	.	.	-16	31*	29
CCOC(=O)c1cc(CC)sc1NC(=O)c1cc(OCC)c(OCC)c(OCC)c1	8	-4	-2	-8	11*	2
CCOC(=O)c1cccc(P(C)(C)=O)c1	4	-3	0	2	22*	0
